Where “and” joins values, the source holds several entries; their conditions need not be identical. Identical values can stand only once. Calls of active or inactive are those of the source. The calls are words filed in the database; no cut-off is given here.
What was measured:
[1] = tested on: Stomach; assay: Biodistribution in NMRI mouse stomach at 6 MBq/ml, iv after 60 mins by gamma counting; assay type: ADME, organism-based; conditions: in vivo, 1 h
How it was run: (§1)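 Tracer formulated in saline at about 6 MBq/ml (diluted HPLC-purified product); 100 µl given into a tail vein. Mice killed by decapitation at 2 or 60 min p.i.; organs, body parts and blood dissected, weighed and gamma-counted. Values as %ID (cpm in organ/total cpm recovered), %ID/g, or SUV. Total blood mass taken as 7% of body mass. Mean SD, n = 4 per time point.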

[2] = tested on: Intestine; assay: Biodistribution in NMRI mouse intestine at 6 MBq/ml, iv after 60 mins by gamma counting; assay type: ADME, organism-based; conditions: in vivo, 1 h; how it was run: as §1
[3] = Biodistribution in NMRI mouse urine at 6 MBq/ml, iv after 2 mins by gamma counting; assay type: ADME, organism-based; conditions: in vivo; how it was run: as §1
[4] = tested on: Blood; assay: Biodistribution in NMRI mouse blood at 6 MBq/ml, iv after 2 mins by gamma counting; assay type: ADME, organism-based; conditions: in vivo; how it was run: as §1
[5] = tested on: Kidney; assay: Biodistribution in NMRI mouse kidney at 6 MBq/ml, iv after 60 mins by gamma counting; assay type: ADME, organism-based; conditions: in vivo, 1 h; how it was run: as §1
[6] = tested on: Brain; assay: Biodistribution in NMRI mouse brain at 6 MBq/ml, iv after 2 mins by gamma counting; assay type: ADME, organism-based; conditions: in vivo; how it was run: as §1
[7] = target: Cannabinoid receptor 1 (Homo sapiens, UniProt P21554); assay: Displacement of [3H]-SR141716A from human CB1 receptor expressed in CHO cells after 1 hrs by beta counting; assay type: cell-based
Chain of Cannabinoid receptor 1 (P21554 whole entry): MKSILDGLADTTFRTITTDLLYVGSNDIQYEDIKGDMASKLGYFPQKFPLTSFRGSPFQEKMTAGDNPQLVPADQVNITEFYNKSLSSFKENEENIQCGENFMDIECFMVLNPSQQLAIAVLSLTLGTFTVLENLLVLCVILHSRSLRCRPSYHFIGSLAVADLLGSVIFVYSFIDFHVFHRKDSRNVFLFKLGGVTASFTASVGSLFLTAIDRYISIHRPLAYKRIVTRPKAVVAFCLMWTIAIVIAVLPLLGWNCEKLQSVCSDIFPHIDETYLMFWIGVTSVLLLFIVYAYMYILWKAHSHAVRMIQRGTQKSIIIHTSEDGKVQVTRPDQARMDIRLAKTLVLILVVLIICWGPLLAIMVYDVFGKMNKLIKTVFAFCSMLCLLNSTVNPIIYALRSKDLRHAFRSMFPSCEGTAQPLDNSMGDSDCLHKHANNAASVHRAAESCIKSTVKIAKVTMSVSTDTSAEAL

[8] = tested on: Heart; assay: Biodistribution in NMRI mouse heart at 6 MBq/ml, iv after 2 mins by gamma counting; assay type: ADME, organism-based; conditions: in vivo; how it was run: as §1
[9] = tested on: Stomach; assay: Biodistribution in NMRI mouse stomach at 6 MBq/ml, iv after 2 mins by gamma counting; assay type: ADME, organism-based; conditions: in vivo; how it was run: as §1
[10] = tested on: Kidney; assay: Biodistribution in NMRI mouse kidney at 6 MBq/ml, iv after 2 mins by gamma counting; assay type: ADME, organism-based; conditions: in vivo; how it was run: as §1
[11] = Octanol-phosphate buffer partition coefficient, log D of the compound at pH 7.4; assay type: physicochemical
How it was run: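 Radiolabelled tracer partitioned between 1-octanol and 0.025 M phosphate buffer pH 7.4; log D from distribution of radioactivity.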

[12] = Metabolic stability in NMRI mouse brain at 6 MBq/ml, iv after 30 mins by HPLC analysis; assay type: ADME, organism-based; conditions: read-out: Stability
How it was run: (§2)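 Normal NMRI mice were given the tracer IV, and plasma and brain were sampled at 2, 10 or 30 min. The percentage of intact tracer was measured by reversed-phase HPLC with 0.05 M ammonium acetate pH 6.9/acetonitrile eluent, 30/70 for plasma and 40/60 for brain, at 1 ml/min.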

[13] = tested on: Pancreas; assay: Biodistribution in NMRI mouse pancreas at 6 MBq/ml, iv after 2 mins by gamma counting; assay type: ADME, organism-based; conditions: in vivo; how it was run: as §1
[14] = tested on: Spleen; assay: Biodistribution in NMRI mouse spleen at 6 MBq/ml, iv after 60 mins by gamma counting; assay type: ADME, organism-based; conditions: in vivo, 1 h; how it was run: as §1
[15] = Metabolic stability in NMRI mouse brain at 6 MBq/ml, iv after 10 mins by HPLC analysis; assay type: ADME, organism-based; conditions: read-out: Stability; how it was run: as §2
[16] = Biodistribution in NMRI mouse urine at 6 MBq/ml, iv after 60 mins by gamma counting; assay type: ADME, organism-based; conditions: in vivo, 1 h; how it was run: as §1
[17] = tested on: Intestine; assay: Biodistribution in NMRI mouse intestine at 6 MBq/ml, iv after 2 mins by gamma counting; assay type: ADME, organism-based; conditions: in vivo; how it was run: as §1
[18] = tested on: Blood; assay: Biodistribution in NMRI mouse blood at 6 MBq/ml, iv after 60 mins by gamma counting; assay type: ADME, organism-based; conditions: in vivo, 1 h; how it was run: as §1
[19] = tested on: Lung; assay: Biodistribution in NMRI mouse lungs at 6 MBq/ml, iv after 60 mins by gamma counting; assay type: ADME, organism-based; conditions: in vivo, 1 h; how it was run: as §1
[20] = Metabolic stability in NMRI mouse brain at 6 MBq/ml, iv after 2 mins by HPLC analysis; assay type: ADME, organism-based; conditions: read-out: Stability; how it was run: as §2
[21] = tested on: Heart; assay: Biodistribution in NMRI mouse heart at 6 MBq/ml, iv after 60 mins by gamma counting; assay type: ADME, organism-based; conditions: in vivo, 1 h; how it was run: as §1
[22] = Metabolic stability in NMRI mouse plasma at 6 MBq/ml, iv after 10 mins by HPLC analysis; assay type: ADME, organism-based; conditions: read-out: Stability; how it was run: as §2
[23] = Metabolic stability in NMRI mouse plasma at 6 MBq/ml, iv after 2 mins by HPLC analysis; assay type: ADME, organism-based; conditions: read-out: Stability; how it was run: as §2
[24] = tested on: Liver; assay: Biodistribution in NMRI mouse liver at 6 MBq/ml, iv after 60 mins by gamma counting; assay type: ADME, organism-based; conditions: in vivo, 1 h; how it was run: as §1
[25] = target: T1, Cannabinoid receptor 2 (Homo sapiens, UniProt P34972); assay: Displacement of [3H]-CP55940 from human CB2 receptor expressed in CHO cells after 1 hrs by beta counting; assay type: cell-based
T1 sequence (P34972 whole entry): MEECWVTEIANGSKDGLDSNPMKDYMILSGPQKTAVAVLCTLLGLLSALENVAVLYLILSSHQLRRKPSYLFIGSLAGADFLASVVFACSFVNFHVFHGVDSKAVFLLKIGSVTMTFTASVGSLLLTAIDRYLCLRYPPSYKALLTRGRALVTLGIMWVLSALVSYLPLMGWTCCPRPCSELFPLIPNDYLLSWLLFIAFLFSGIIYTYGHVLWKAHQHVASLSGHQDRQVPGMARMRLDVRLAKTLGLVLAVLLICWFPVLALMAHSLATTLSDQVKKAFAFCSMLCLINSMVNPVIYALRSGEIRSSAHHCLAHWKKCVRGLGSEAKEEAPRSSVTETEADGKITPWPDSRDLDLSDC

[26] = tested on: Liver; assay: Biodistribution in NMRI mouse liver at 6 MBq/ml, iv after 2 mins by gamma counting; assay type: ADME, organism-based; conditions: in vivo; how it was run: as §1
[27] = Metabolic stability in NMRI mouse plasma at 6 MBq/ml, iv after 30 mins by HPLC analysis; assay type: ADME, organism-based; conditions: read-out: Stability; how it was run: as §2
[28] = tested on: Spleen; assay: Biodistribution in NMRI mouse spleen at 6 MBq/ml, iv after 2 mins by gamma counting; assay type: ADME, organism-based; conditions: in vivo; how it was run: as §1
[29] = tested on: Brain; assay: Biodistribution in NMRI mouse brain at 6 MBq/ml, iv after 60 mins by gamma counting; assay type: ADME, organism-based; conditions: in vivo, 1 h; how it was run: as §1
[30] = tested on: Pancreas; assay: Biodistribution in NMRI mouse pancreas at 6 MBq/ml, iv after 60 mins by gamma counting; assay type: ADME, organism-based; conditions: in vivo, 1 h; how it was run: as §1
[31] = tested on: Lung; assay: Biodistribution in NMRI mouse lungs at 6 MBq/ml, iv after 2 mins by gamma counting; assay type: ADME, organism-based; conditions: in vivo; how it was run: as §1
[32] = target: T1, Cannabinoid receptor 2; assay: Inverse agonist activity at human CB2 receptor expressed in CHO cells assessed as effect on [35S]-GTPgammaS binding after 1 hrs by beta counting; assay type: functional, cell-based
[33] = tested on: Striatum; assay: In vivo binding affinity to human CB2 receptor D80N mutant expressed in Fisher rat right striatum at 37 MBq, iv after 60 mins by microPET study relative to left striatum; assay type: functional
How it was run: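 Normal 8-week-old Fisher rat received stereotactic AAV2/7-eGFP-T2A-hCB2R(D80N) vector in the right striatum and a control eGFP vector in the left striatum. Scanned 34 days later under 3% isoflurane in 2.0 L/min oxygen. Dynamic microPET started immediately after IV injection of about 37 MBq tracer. Images spatially normalized to stereotactic space; striatal time-activity curves from predefined volumes of interest.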

[34] = tested on: Brain; assay: Biodistribution in Wistar rat brain after 60 mins; assay type: ADME, organism-based; conditions: in vivo, 1 h
[35] = target: T1, Cannabinoid receptor 2; assay: Inverse agonist activity at human CB2 receptor expressed in CHO cells assessed as effect on [35S]-GTPgammaS binding after 1 hrs by beta counting relative to control; assay type: functional, cell-based; conditions: tested as the 18F-labelled form
[36] = tested on: Striatum; assay: In vivo binding affinity to human CB2 receptor D80N mutant expressed in Fisher rat […] at 37 MBq, iv after up to 60 mins by microPET study; assay type: functional, organism-based; conditions: 37 M, tested as the 18F-labelled form

SMILES: Cc1c(CCN2CCOCC2)c2cc(OCC[18F])ccc2n1C(=O)c1cccc(Cl)c1Cl
- Drug uptake [1]: 1.8 %ID
- Drug uptake [2]: 35.7 %ID
- Drug uptake [3]: 0.1 %ID
- Drug uptake [4]: 4.5 %ID and 1.9 % ID/g
- SUV [4]: 0.6
- Drug uptake [5]: 2.2 %ID and 3.4 % ID/g
- SUV [5]: 1.2
- Drug uptake [6]: 1.3 %ID and 2.9 % ID/g
- SUV [6]: 1
- Ki [7]: 10000 nM
- SUV [8]: 2.7
- Drug uptake [9]: 1.3 %ID
- Drug uptake [10]: 9.8 %ID and 15.8 % ID/g
- SUV [10]: 5.5
- logD [11]: 2.8
- remaining at 0.5 h [12]: 48%
- SUV [13]: 1.2
- SUV [14]: 1.1
- remaining at 10 min [15]: 79%
- Drug uptake [16]: 1.4 %ID
- Drug uptake [17]: 8.9 %ID
- Drug uptake [18]: 5 %ID and 2.1 % ID/g
- SUV [18]: 0.7
- SUV [19]: 0.8
- remaining at 2 min [20]: 95%
- SUV [21]: 0.7
- remaining at 10 min [22]: 52%
- remaining at 2 min [23]: 84%
- Drug uptake [24]: 23.7 %ID and 11.4 % ID/g
- SUV [24]: 4
- Ki [25]: 27 nM
- Drug uptake [26]: 47.4 %ID and 26.3 % ID/g
- SUV [26]: 9.1
- remaining at 0.5 h [27]: 12%
- SUV [28]: 3.3
- Drug uptake [29]: 0.7 %ID and 1.6 % ID/g
- SUV [29]: 0.6
- SUV [30]: 0.8
- SUV [31]: 4.5
- EC50 [32]: 17.9 nM

SMILES: Cc1c(CCN2CCOCC2)c2cc(O[11CH3])ccc2n1C(=O)c1cccc(Cl)c1Cl
- Ratio [33]: 1.6
- Drug uptake [34]: 0.1 %ID

SMILES: Cc1c(CCN2CCOCC2)c2cc(OCCF)ccc2n1C(=O)c1cccc(Cl)c1Cl
- Emax [35]: -82%
- Activity [36]: Active

Reference: ChEMBL document CHEMBL1806389, “Synthesis, in vitro and in vivo evaluation of fluorine-18 labelled FE-GW405833 as a PET tracer for type 2 cannabinoid receptor imaging” (Bioorg Med Chem, 2011)
